Measurements collected from several papers.
Protocols differ between the studies behind these lines.

| SMILES | system | conditions | AUC(0-t) [ng·h/mL] |
| --- | --- | --- | --- |
| OCc1ccc(-c2nn(Cc3ccccc3)c3ccccc23)o1 | male CD-1 mouse, plasma | intraperitoneal, 30 mg/kg | 3370 |
| CO[C@H]1/C=C/O[C@@]2(C)Oc3c(C)c(O)c4c(c3C2=O)C2=NC3(CCN(CC(C)C)CC3)NC2=C(NC(=O)/C(C)=C\C=C\[C@H](C)[C@H](O)[C@@H](C)[C@@H](O)[C@@H](C)[C@H](OC(C)=O)[C@@H]1C)C4=O | female CD-1 mouse, plasma | oral, 10 mg/kg | 11200 |
| CN(C)C(=O)c1cc2cnc(Nc3ccc(-c4ccc5c(=O)cc(N6CCOCC6)oc5c4)cc3)nc2n1C1CCCC1.Cl | BALB/c mouse, plasma | intravenous, 2 mg/kg | 2790 |
| Cc1ccc(N(c2ccc(NC(=O)CN(C)c3ccccc3N3CCCC3=O)cc2)C(C)C)cc1 | male CD-1 mouse, plasma | oral, 20 mg/kg | 2710 |
| OCc1nc2ccc(NCc3ccc(C(F)(F)F)cc3)cc2[nH]1 | male BALB/c mouse, plasma | oral, 10 mg/kg | 2730 |
| COC1=CC(c2ccc[nH]2)=N/C1=C\c1cc(Cc2ccc(OC(F)(F)F)cc2)c(C)[nH]1.Cl | male CD-1 mouse, plasma | oral, 40 mg/kg, single dose | 8220 |
| Cc1ncsc1-c1ccc([C@H](CC(=O)N2CC3(C2)CN(c2ccc(C#Cc4ccc(C(=O)N5CCC(n6cc(-c7ccc8c(c7)CCN8C(=O)Cc7cccc(OC(F)(F)F)c7)c7c(N)ncnc76)CC5)cc4)cn2)C3)NC(=O)[C@@H]2C[C@@H](O)CN2C(=O)[C@@H](NC(=O)C2(F)CC2)C(C)(C)C)cc1 | male C57BL/6 mouse, plasma | intravenous, 1 mg/kg | 5920 |
| NCc1ccc(-c2nn(Cc3ccncc3)c3ccccc23)o1 | male CD-1 mouse, plasma | intravenous, 5 mg/kg | 1050 |
| Cc1ncsc1-c1ccc([C@H](C)NC(=O)[C@@H]2C[C@@H](O)CN2C(=O)[C@@H](NC(=O)CCCCCCCCCCC(=O)NCCCn2cc(-c3ccc4c(c3)CCN4C(=O)Cc3cccc(OC(F)(F)F)c3)c3c(N)ncnc32)C(C)(C)C)cc1 | mouse, plasma | intravenous, 1 mg/kg | 835 |
| Cc1ccc(OCC(=O)N[C@@H](Cc2c[nH]c3ccccc23)C(=O)OC(C)C)cc1 | male Sprague-Dawley mouse, plasma | intravenous, 10 mg/kg | 2460 |
| C[C@@H](CN1CCC(n2c(=O)[nH]c3cc(Cl)ccc32)CC1)NC(=O)c1ccc2ccccc2c1 | male CD-1 mouse, plasma | intravenous, 1 mg/kg, single dose | 11.9 |
| CCOC(=O)c1c(NC(=O)CNC(C)C)sc2c1CCCCC2 | male mouse, plasma | intraperitoneal, 5 mg/kg, single dose | 300 |
| NCc1ccc(-c2nn(Cc3ccccc3)c3ccccc23)o1 | male CD-1 mouse, plasma | oral, 10 mg/kg | 891 |
| O=C1CCC(N2Cc3cc(C4CCN(Cc5ccccc5)CC4)ccc3C2=O)C(=O)N1 (stereo not shown) | male CD-1 mouse, plasma | intravenous, 1 mg/kg | 310 |
| Cc1cc(-c2ccnc3[nH]cc(F)c23)cc(F)c1[C@@]1(O)[C@H](C)CN(C2CCS(=O)(=O)CC2)C[C@@H]1C | male CD-1 mouse, plasma | intravenous, 1 mg/kg | 3020 |
| Cc1ncsc1-c1ccc([C@H](C)NC(=O)[C@@H]2C[C@@H](O)CN2C(=O)[C@@H](NC(=O)CCCCCCCCC(=O)N2CCC(n3cc(-c4ccc5c(c4)CCN5C(=O)Cc4cccc(OC(F)(F)F)c4)c4c(N)ncnc43)CC2)C(C)(C)C)cc1 | male C57BL/6 mouse, plasma | intravenous, 1 mg/kg | 1240 |
| COC1=CC(c2ccc[nH]2)=N/C1=C\c1[nH]c(Cc2ccc(OC(F)(F)F)cc2)cc1Cc1ccc(OC(F)(F)F)cc1 | male CD-1 mouse, liver | oral, 40 mg/kg, single dose | 494000 |
| Cc1nc2ccc(OCc3ccc(C(F)(F)F)cc3)cc2[nH]1 | male BALB/c mouse, plasma | oral, 10 mg/kg | 13200 |
| Cc1cc(-c2ccnc3[nH]cc(F)c23)cc(F)c1[C@@]1(O)[C@H](C)CN(C(=O)CN)C[C@@H]1C | male CD-1 mouse, plasma | intravenous, 1 mg/kg | 18400 |
